Data taken from ChEMBL document CHEMBL1687913, “Structure-activity relationship, conformational and biological studies of temporin L analogues” (J Med Chem, 2011).
Converted amounts (≈) assume the structure as drawn. Where a SMILES comes first, the peptide text is derived from it. [ ]: non-standard residue; d: D form. Orn = NCCC[C@H](N)C(=O)O

How the values were obtained:
[1] = system: Acinetobacter baumannii; assay: Antibacterial activity against Acinetobacter baumannii ATCC 19606 after 18 to 20 hrs by microbroth dilution method; format: functional
Procedure, shortened: (§1)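 CLSI microbroth dilution, adapted. Mid-log bacteria, 2 × 10^6 CFU/mL in Mueller-Hinton broth, mixed 1:1 with MH broth holding peptide in serial 2-fold dilutions in 20% ethanol (0.75-48 μM). Incubated 18-20 h at 37 °C; growth read as A600. MIC is the lowest concentration giving 100% growth inhibition.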

[2] = system: Acinetobacter junii; assay: Antibacterial activity against […] Acinetobacter junii RT-4 after 18 to 20 hrs by microbroth dilution method; format: functional; procedure, shortened: as §1
[3] = system: Enterococcus faecalis; assay: Antibacterial activity against Enterococcus faecalis ATCC 29212 after 18 to 20 hrs by microbroth dilution method; format: functional; procedure, shortened: as §1
[4] = system: Escherichia coli; assay: Antibacterial activity against Escherichia coli ATCC 25922 after 18 to 20 hrs by microbroth dilution method; format: functional; procedure, shortened: as §1
[5] = system: Escherichia coli; assay: Antibacterial activity against Escherichia coli D21 after 18 to 20 hrs by microbroth dilution method; format: functional; procedure, shortened: as §1
[6] = system: Pseudomonas syringae; assay: Antibacterial activity against Pseudomonas syringae pv tobaci after 18 to 20 hrs by microbroth dilution method; format: functional; procedure, shortened: as §1
[7] = system: Pseudomonas aeruginosa; assay: Antibacterial activity against Pseudomonas aeruginosa ATCC 15692 after 18 to 20 hrs by microbroth dilution method; format: functional; procedure, shortened: as §1
[8] = system: Pseudomonas aeruginosa; assay: Antibacterial activity against Pseudomonas aeruginosa ATCC 27853 after 18 to 20 hrs by microbroth dilution method; format: functional; procedure, shortened: as §1
[9] = system: Yersinia pseudotuberculosis; assay: Antibacterial activity against Yersinia pseudotuberculosis YPIII after 18 to 20 hrs by microbroth dilution method; format: functional
Procedure, shortened: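 Broth microdilution adapted from CLSI. Mid-log bacteria at 2 × 10^6 CFU/mL in Mueller-Hinton broth were mixed 1:1 with MH broth containing peptide in serial 2-fold dilutions (peptide in 20% ethanol), 0.75-48 μM. Plates were incubated 18-20 h at 37 °C and growth was read as A600. MIC is the concentration giving 100% growth inhibition.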

[10] = system: Priestia megaterium; assay: Antibacterial activity against Bacillus megaterium Bm11 after 18 to 20 hrs by microbroth dilution method; format: functional; procedure, shortened: as §1
[11] = system: Staphylococcus aureus; assay: Antibacterial activity against Staphylococcus aureus ATCC 25923 after 18 to 20 hrs by microbroth dilution method; format: functional; procedure, shortened: as §1
[12] = system: Staphylococcus aureus; assay: Antibacterial activity against Staphylococcus aureus Cowan I after 18 to 20 hrs by microbroth dilution method; format: functional; procedure, shortened: as §1
[13] = system: Staphylococcus capitis; assay: Antibacterial activity against Staphylococcus capitis after 18 to 20 hrs by microbroth dilution method; format: functional; procedure, shortened: as §1
[14] = system: Staphylococcus epidermidis; assay: Antibacterial activity against Staphylococcus epidermidis ATCC 12228 after 18 to 20 hrs by microbroth dilution method; format: functional; procedure, shortened: as §1
[15] = system: Streptococcus pyogenes; assay: Antibacterial activity against Streptococcus pyogenes ATCC 21547 after 18 to 20 hrs by microbroth dilution method; format: functional; procedure, shortened: as §1
[16] = system: Candida albicans; assay: Antifungal activity against Candida albicans ATCC 10231 after 18 to 20 hrs by microbroth dilution method; format: functional
Procedure, shortened: (§2)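 Yeasts tested by adapted CLSI microbroth dilution in Winge medium. Peptide given in serial 2-fold dilutions (0.75-48 μM, made in 20% ethanol). Incubation 18-20 h at 30 °C, read at A600. MIC taken as the concentration giving complete (100%) growth inhibition.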

[17] = system: Schizosaccharomyces pombe; assay: Antifungal activity against Schizosaccharomyces pombe after 18 to 20 hrs by microbroth dilution method; format: functional; procedure, shortened: as §2
[18] = system: Saccharomyces cerevisiae; assay: Antifungal activity against Saccharomyces cerevisiae after 18 to 20 hrs by microbroth dilution method; format: functional; procedure, shortened: as §2
[19] = Toxicity in human erythrocytes assessed as hemolysis at 24 uM after 40 mins; format: cell-based, Erythrocyte; conditions: read-out: Activity
Procedure, shortened: (§3)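 Human red blood cells suspended in 0.9% (w/v) NaCl and incubated 40 min at 37 °C with gentle mixing with serial 2-fold peptide dilutions (peptide predissolved in 20% ethanol). Spun 5 min at 900g; supernatant read at 415 nm. Cells lysed in distilled water set the 100% lysis reference.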

[20] = Toxicity in human erythrocytes assessed as hemolysis at 12 uM after 40 mins; format: cell-based, Erythrocyte; conditions: read-out: Activity; procedure, shortened: as §3
[21] = Toxicity in human erythrocytes assessed as hemolysis at 6 uM after 40 mins; format: cell-based, Erythrocyte; conditions: read-out: Activity; procedure, shortened: as §3
[22] = Toxicity in human erythrocytes assessed as hemolysis at 3 uM after 40 mins; format: cell-based, Erythrocyte; conditions: read-out: Activity; procedure, shortened: as §3
[23] = Toxicity in human erythrocytes assessed as hemolysis at 1.5 uM after 40 mins; format: cell-based, Erythrocyte; conditions: read-out: Activity; procedure, shortened: as §3

SMILES	MIC [1] [µM]	MIC [2] [µM]	MIC [3] [µM]	MIC [4] [µM]	MIC [5] [µM]	MIC [6] [µM]	MIC [7] [µM]	MIC [8] [µM]	MIC [9] [µM]	MIC [10] [µM]	MIC [11] [µM]	MIC [12] [µM]	MIC [13] [µM]	MIC [14] [µM]	MIC [15] [µM]	MIC [16] [µM]	MIC [17] [µM]	MIC [18] [µM]	hemolysis at 40 min, 24 µM [19] [%]	hemolysis at 40 min, 12 µM [20] [%]	further results
CC[C@H](C)[C@H](NC(=O)[C@H](CCCN)NC(=O)CNC(=O)[C@H](CC(C)C)NC(=O)[C@H](Cc1ccccc1)NC(=O)[C@H](CCCCN)NC(=O)[C@H](CO)NC(=O)[C@H](Cc1ccccc1)NC(=O)[C@H](Cc1c[nH]c2ccccc12)NC(=O)[C@H](CCC(N)=O)NC(=O)[C@@H](NC(=O)[C@@H](N)Cc1ccccc1)C(C)C)C(=O)N[C@@H](CC(C)C)C(N)=O (H-FVQWFSKFLG[Orn]IL-NH2)	12 (≈ 19.2 µg/mL)	12 (≈ 19.2 µg/mL)	6 (≈ 9.59 µg/mL)	12 (≈ 19.2 µg/mL)	12 (≈ 19.2 µg/mL)	12 (≈ 19.2 µg/mL)	24 (≈ 38.4 µg/mL)	24 (≈ 38.4 µg/mL)	3 (≈ 4.79 µg/mL)	1.5 (≈ 2.4 µg/mL)	3 (≈ 4.79 µg/mL)	1.5 (≈ 2.4 µg/mL)	3 (≈ 4.79 µg/mL)	3 (≈ 4.79 µg/mL)	24 (≈ 38.4 µg/mL)	6 (≈ 9.59 µg/mL)	12 (≈ 19.2 µg/mL)	12 (≈ 19.2 µg/mL)	89	62	hemolysis at 40 min, 6 µM [21]: 22%; hemolysis at 40 min, 3 µM [22]: 7%; hemolysis at 40 min, 1.5 µM [23]: 3%
CC[C@H](C)[C@H](NC(=O)[C@H](CCCN)NC(=O)CNC(=O)[C@H](CC(C)C)NC(=O)[C@H](Cc1ccccc1)NC(=O)[C@H](CCCCN)NC(=O)[C@H](CO)NC(=O)[C@H](Cc1ccccc1)NC(=O)[C@H](Cc1c[nH]c2ccccc12)NC(=O)[C@@H]1CCCN1C(=O)[C@@H](NC(=O)[C@@H](N)Cc1ccccc1)C(C)C)C(=O)N[C@@H](CC(C)C)C(N)=O (H-FVPWFSKFLG[Orn]IL-NH2)	12 (≈ 18.8 µg/mL)	6 (≈ 9.4 µg/mL)	12 (≈ 18.8 µg/mL)	12 (≈ 18.8 µg/mL)	24 (≈ 37.6 µg/mL)	12 (≈ 18.8 µg/mL)	48 (≈ 75.2 µg/mL)	48 (≈ 75.2 µg/mL)	6 (≈ 9.4 µg/mL)	6 (≈ 9.4 µg/mL)	12 (≈ 18.8 µg/mL)	3 (≈ 4.7 µg/mL)	6 (≈ 9.4 µg/mL)	6 (≈ 9.4 µg/mL)	6 (≈ 9.4 µg/mL)	6 (≈ 9.4 µg/mL)	12 (≈ 18.8 µg/mL)	6 (≈ 9.4 µg/mL)	72	12	hemolysis at 40 min, 6 µM [21]: 2%; hemolysis at 40 min, 3 µM [22]: 1%; hemolysis at 40 min, 1.5 µM [23]: 0.7%
